Data: ChEMBL document CHEMBL3244114, “Synthesis of 11 beta,13 beta- and 13 beta,16 beta-propano steroids: probes of hormonal activity” (J Med Chem, 1979)
Calls of active or inactive are those of the source. The calls are words filed in the database; no cut-off is given here.

Assays:
[1] = biological target: T1, Progesterone receptor (Oryctolagus cuniculus) (UniProt P06186); test: Binding affinity to progesterone receptor in rabbit uterine cytosol relative to progesterone; conditions: Uterus
T1 sequence (whole entry): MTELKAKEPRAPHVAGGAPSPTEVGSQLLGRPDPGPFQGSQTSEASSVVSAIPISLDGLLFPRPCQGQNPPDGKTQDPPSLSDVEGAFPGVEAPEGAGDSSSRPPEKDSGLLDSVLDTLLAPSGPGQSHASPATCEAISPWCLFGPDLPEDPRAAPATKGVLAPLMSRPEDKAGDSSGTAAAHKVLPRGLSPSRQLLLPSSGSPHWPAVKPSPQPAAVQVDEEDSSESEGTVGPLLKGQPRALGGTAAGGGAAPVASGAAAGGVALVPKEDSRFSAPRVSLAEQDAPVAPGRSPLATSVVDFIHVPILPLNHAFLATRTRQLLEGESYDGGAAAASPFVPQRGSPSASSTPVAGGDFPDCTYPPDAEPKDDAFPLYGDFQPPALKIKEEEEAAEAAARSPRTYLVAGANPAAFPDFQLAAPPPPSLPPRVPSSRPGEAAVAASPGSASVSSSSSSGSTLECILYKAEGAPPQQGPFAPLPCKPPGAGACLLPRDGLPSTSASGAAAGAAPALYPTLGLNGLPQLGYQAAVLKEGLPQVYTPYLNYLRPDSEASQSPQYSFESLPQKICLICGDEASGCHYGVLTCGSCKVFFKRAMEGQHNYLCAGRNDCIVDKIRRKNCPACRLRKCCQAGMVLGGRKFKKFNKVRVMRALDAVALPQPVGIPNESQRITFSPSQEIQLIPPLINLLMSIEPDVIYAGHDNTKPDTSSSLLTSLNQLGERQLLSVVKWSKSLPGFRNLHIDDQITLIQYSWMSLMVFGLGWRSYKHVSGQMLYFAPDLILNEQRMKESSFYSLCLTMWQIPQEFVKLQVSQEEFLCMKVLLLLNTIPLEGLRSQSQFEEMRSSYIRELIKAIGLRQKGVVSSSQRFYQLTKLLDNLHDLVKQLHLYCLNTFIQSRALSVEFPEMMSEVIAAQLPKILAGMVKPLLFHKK

Oryctolagus cuniculus [2] = test: Antiprogestational activity in estradiol benzoate-primed rabbit at 10 to 15 mg, sc administered qd for 5 days by anti-Clauberg assay in presence of progesterone; format: functional, organism-based
In short: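 Immature rabbits (six) were primed with estradiol benzoate for 6 days. Each compound (10–15 mg) was then given with progesterone (0.8 mg) in sesame oil, subcutaneously, once daily for 5 days. The read-out was uterine stimulation. NICHD ran the assay.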

Oryctolagus cuniculus [3] = species: Oryctolagus cuniculus; test: Progestational activity in immature rabbit assessed as uterine stimulation by Clauberg assay; format: functional
[4] = Solubility of the compound in carbon tetrachloride; format: physicochemical

Compound | Activity [1] | solubility [4] | Activity (Oryctolagus cuniculus [2]) | Activity (Oryctolagus cuniculus [3])
C#C[C@]1(O)CC[C@H]2[C@@H]3CCC4=CC(=O)CC[C@@H]4[C@H]3[C@@H](C)C[C@@]21C | 390% | – | – | –
C#C[C@]1(O)[C@H]2CCC[C@@]13CC[C@H]1[C@@H](CCC4=CC(=O)CC[C@@H]41)[C@@H]3C2 (racemic) | 1% | – | inactive | –
C#C[C@]1(O)CC[C@H]2[C@@H]3CCC4=CC(=O)CC[C@@H]4[C@H]3CC[C@@]21CCCOC(=O)CBr | 2% | – | inactive | –
C#C[C@]1(O)CC[C@H]2[C@@H]3CCC4=CC(=O)CC[C@@H]4[C@H]3CC[C@@]21C | 126% | – | – | –
C#C[C@]1(O)CC[C@H]2[C@@H]3CCC4=CC(=O)CC[C@@H]4[C@H]3CC[C@@]21CCCOC(C)=O | – | – | inactive | –
C#C[C@]1(O)CC[C@H]2[C@@H]3CCC4=CC(=O)CC[C@@H]4[C@H]3[C@H]3CCC[C@]21C3 (racemic) | 136% | – | – | –
C#C[C@]1(O)CC[C@H]2[C@@H]3CCC4=CC(=O)CC[C@@H]4[C@H]3[C@@H](C)C[C@@]21CC (racemic) | 151% | – | – | –
COc1ccc2c(c1)CCC1=C2[C@@H]2C[C@]3(CCC2O)[C@@H](OC(C)=O)CC[C@@H]13 (stereo partly drawn) | – | Insoluble | – | –

Continued, in another order:

Activity [1] | solubility [4] | Compound | Activity (Oryctolagus cuniculus [2]) | Activity (Oryctolagus cuniculus [3])
206% | – | C#CC1(O)CC[C@H]2[C@@H]3CCC4=CC(=O)CC[C@@H]4[C@H]3CC[C@@]21CC (mixture of isomers) | – | –
21% | – | C#C[C@]1(O)CC[C@H]2[C@@H]3CCC4=CC(=O)CC[C@@H]4[C@H]3CC[C@@]21CCC=O | inactive | 5%
1% | – | C#C[C@]1(O)CC[C@H]2[C@@H]3CCC4=CC(=O)CC[C@@H]4[C@H]3CC[C@@]21CCCCl | inactive | –
2% | – | C#C[C@]1(O)CC[C@H]2[C@@H]3CCC4=CC(=O)CC[C@@H]4[C@H]3CC[C@@]21CCCO | inactive | –
